# Results: ChEMBL document CHEMBL1133909, “Piperazine-based CCR5 antagonists as HIV-1 inhibitors. I: 2(S)-methyl piperazine as a key pharmacophore element” (Bioorg Med Chem Lett, 2001)
# Legend:
# [1] = target: T1, Muscarinic acetylcholine receptor M2 (Homo sapiens, UniProt P08172); assay: Affinity for Muscarinic acetylcholine receptor M2
# T1 sequence (P08172 whole entry): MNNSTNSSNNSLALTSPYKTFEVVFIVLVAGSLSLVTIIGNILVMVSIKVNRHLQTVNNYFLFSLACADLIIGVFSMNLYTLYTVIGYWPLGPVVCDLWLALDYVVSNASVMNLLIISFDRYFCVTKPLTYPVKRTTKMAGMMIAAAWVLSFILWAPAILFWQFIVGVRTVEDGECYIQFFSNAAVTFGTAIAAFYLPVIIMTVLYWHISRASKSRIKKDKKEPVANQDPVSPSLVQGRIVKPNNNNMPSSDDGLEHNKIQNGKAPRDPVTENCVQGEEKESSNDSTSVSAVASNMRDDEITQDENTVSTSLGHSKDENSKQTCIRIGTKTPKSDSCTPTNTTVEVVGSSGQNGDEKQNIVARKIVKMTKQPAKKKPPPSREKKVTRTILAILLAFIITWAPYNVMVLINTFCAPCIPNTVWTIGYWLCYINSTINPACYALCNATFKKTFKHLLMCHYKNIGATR
# [2] = Antiviral activity was measured as inhibition of the growth of primary HIV-1 isolate (US-1) in human peripheral blood mononuclear cells; assay type: functional
# [3] = target: T2, C-C chemokine receptor type 5 (Homo sapiens, UniProt P51681); assay: Inhibition of [125I]-labeled RANTES binding to C-C chemokine receptor type 5
# T2 sequence (P51681 whole entry): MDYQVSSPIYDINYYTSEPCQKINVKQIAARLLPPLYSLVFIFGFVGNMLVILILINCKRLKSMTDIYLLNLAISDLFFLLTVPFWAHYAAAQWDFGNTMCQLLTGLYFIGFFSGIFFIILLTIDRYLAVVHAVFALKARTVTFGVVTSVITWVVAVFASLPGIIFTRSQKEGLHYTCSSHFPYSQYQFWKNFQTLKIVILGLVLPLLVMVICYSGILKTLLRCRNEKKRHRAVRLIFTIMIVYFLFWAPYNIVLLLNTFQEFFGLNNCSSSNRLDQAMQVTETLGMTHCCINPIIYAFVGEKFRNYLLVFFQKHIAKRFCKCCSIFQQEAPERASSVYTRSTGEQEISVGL
# Summary of the method: (§1)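 Membranes from CHO cells expressing CCR5 incubated 1 h with 125I-RANTES, with or without compound. Counts averaged. IC50 taken as the amount inhibiting 50% of total 125I-RANTES binding. Ki derived from the binding data. Standard error 10%; assay-to-assay variability 2–3 fold.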
# [4] = target: T2, C-C chemokine receptor type 5; assay: Ability to inhibit [125I]-labeled RANTES binding to C-C chemokine receptor type 5; summary of the method: as §1
# [5] = target: T2, C-C chemokine receptor type 5; assay: Ability to inhibit [125I]-labeled RANTES binding to C-C chemokine receptor type 5 expressed in membrane preparation of CHO cells; assay type: cell membranes; summary of the method: as §1
Structure (SMILES),Ki [1] [nM],Ki [3] [nM],Ki [5] [nM],IC50 [2] [nM],IC50 [4] [nM]
Cc1cccc(C)c1C(=O)N1CCC(N2CCN([C@@H](C)c3ccc(Cc4ccc5c(c4)OCO5)cc3)[C@@H](C)C2)CC1,760,18,–,8,–
Cc1cccc(C)c1C(=O)N1CCC(N2CCN([C@@H](C)c3ccc(S(=O)(=O)c4ccc5c(c4)OCO5)cc3)[C@H](C)C2)CC1,0.8,–,–,–,440
Cc1cccc(C)c1C(=O)N1CCC(N2CCN([C@@H](C)c3ccc(Cc4cccc(Cl)c4)cc3)[C@@H](C)C2)CC1,> 1400,45,–,–,–
Cc1cccc(C)c1C(=O)N1CCC(N2CCN(Cc3ccc(Cc4ccc5c(c4)OCO5)cc3)[C@@H](C)C2)CC1,> 40,44,–,–,–
Cc1cccc(C)c1C(=O)N1CCC(N2CCN(Cc3ccc(S(=O)(=O)c4ccc5c(c4)OCO5)cc3)[C@@H](C)C2)CC1,> 40,74,–,–,–
Cc1cccc(C)c1C(=O)N1CCC(N2CCN([C@@H](C)c3ccc(S(=O)(=O)c4ccc5c(c4)OCO5)cc3)[C@@H](C)C2)CC1,485,28,–,–,–
Cc1ccccc1C(=O)N1CCC(N2CCN([C@@H](C)c3ccc(Cc4ccc5c(c4)OCO5)cc3)[C@@H](C)C2)CC1,35,–,–,–,90

# The next lines start with results.
Ki [1] [nM],Ki [3] [nM],Ki [5] [nM],Structure (SMILES),IC50 [2] [nM],IC50 [4] [nM]
270,49,–,C[C@H]1CN(C2CCN(C(=O)c3c(Cl)cccc3Cl)CC2)CCN1[C@@H](C)c1ccc(S(=O)(=O)c2ccc3c(c2)OCO3)cc1,–,–
497,352,–,Cc1cccc(C)c1C(=O)N1CCC(N2CCN(Cc3ccc(Cc4ccc5c(c4)OCO5)cc3)CC2)CC1,–,–
31,> 1300,–,Cc1cccc(C)c1C(=O)N1CCC(N2CCN(Cc3ccc(S(=O)(=O)c4ccc5c(c4)OCO5)cc3)CC2)CC1,–,–
352,230,–,C[C@H]1CN(C2CCN(C(=O)c3c(F)cccc3F)CC2)CCN1[C@@H](C)c1ccc(S(=O)(=O)c2ccc3c(c2)OCO3)cc1,–,–
1,442,–,Cc1cccc(C)c1C(=O)N1CCC(N2CCN([C@@H](C)c3ccc(S(=O)(=O)c4ccc5c(c4)OCO5)cc3)CC2)CC1,–,–
100,32,–,C[C@H]1CN(C2CCN(C(=O)c3c(N)cccc3Cl)CC2)CCN1[C@@H](C)c1ccc(S(=O)(=O)c2ccc3c(c2)OCO3)cc1,–,–
100,–,31,Cc1cccc(N)c1C(=O)N1CCC(N2CCN([C@@H](C)c3ccc(S(=O)(=O)c4ccc5c(c4)OCO5)cc3)[C@@H](C)C2)CC1,–,–
